Source: ChEMBL document CHEMBL1125686, “(Benzoylphenyl)piperidines: a new class of immunomodulators” (1991)

Columns and labels:
Format in all cases: functional
Design in all cases: unit not given here
Mus musculus [1] = organism: Mus musculus; experiment: Maximal proliferation induced in the presence of the mitogen-PHA ( stimulated blastogenesis) in Mice cells at a dose of 5 ug/mL
How it was run: (§1)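 Splenocytes from female DBA/2 mice, 6–9 weeks old; red cells lysed with cold 0.17 M NH₄Cl. Cells plated at 5 × 10⁶ cells/mL in RPMI 1640 with 5% FCS, with compound (5–80 μg/mL range) and Con A, PWM or PHA at a batch-optimized concentration. Cultured 72 h at 37 °C, 5% CO₂, with [³H]thymidine for the final 24 h, read by scintillation. Triplicate wells; mean ± SD of three cultures.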

Mus musculus [2] = organism: Mus musculus; experiment: Proliferation induced by the mitogen alone-PHA (control blastogenesis), in Mice cells at a dose of 5 ug/mL; how it was run: as §1
Mus musculus [3] = experiment: Proliferation induced by the mitogen alone-Concanavalin A (control blastogenesis), in mice cells dosed at 5 ug/mL; how it was run: as §1
Mus musculus [4] = experiment: Maximal proliferation induced in the presence of the mitogen-Concanavalin A (stimulated blastogenesis) in mice cells dosed at 5 ug/mL; how it was run: as §1
Mus musculus [5] = organism: Mus musculus; experiment: Proliferation induced by the mitogen alone-PWM (control blastogenesis), in Mice cells at a dose of 10 ug/mL; how it was run: as §1
Mus musculus [6] = organism: Mus musculus; experiment: Maximal proliferation induced in the presence of the mitogen-PWM ( stimulated blastogenesis) in Mice cells at a dose of 10 ug/mL; how it was run: as §1
Mus musculus [7] = organism: Mus musculus; experiment: Proliferation induced by the mitogen alone-PWM (control blastogenesis), in Mice cells at a dose of 40 ug/mL
How it was run: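 Splenocytes from female DBA/2 mice aged 6–9 weeks, red cells lysed with cold 0.17 M NH4Cl, cultured at 5 × 10⁶ cells/mL in RPMI 1640 with 5% FCS. Pokeweed mitogen added at a batch-adjusted optimal level, 72 h at 37 °C, 5% CO2. [³H]thymidine pulse for the final 24 h, then scintillation counting. Triplicates; mean ± SD of three cultures.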

Mus musculus [8] = organism: Mus musculus; experiment: Maximal proliferation induced in the presence of the mitogen-PWM ( stimulated blastogenesis) in Mice cells at a dose of 40 ug/mL; how it was run: as §1

Nc1ccc(N2CCC(Cc3ccccc3)CC2)c(C(=O)c2ccc(Cl)cc2)c1
Proliferative response (Mus musculus [1]): 35.1
Proliferative response (Mus musculus [2]): 27.4
Proliferative response (Mus musculus [3]): 328
Proliferative response (Mus musculus [4]): 308
Proliferative response (Mus musculus [5]): 108.2
Proliferative response (Mus musculus [6]): 79.5

COc1ccc(C(=O)c2cc(N)ccc2N2CCC(C)CC2)cc1
Proliferative response (Mus musculus [1]): 54.3
Proliferative response (Mus musculus [2]): 36.3
Proliferative response (Mus musculus [3]): 322.1
Proliferative response (Mus musculus [4]): 363.6
Proliferative response (Mus musculus [5]): 103.3
Proliferative response (Mus musculus [6]): 121.8

CC1CCN(c2ccc(N)cc2C(=O)c2cccc(C(F)(F)F)c2)CC1
Proliferative response (Mus musculus [1]): 36
Proliferative response (Mus musculus [2]): 34.3
Proliferative response (Mus musculus [3]): 332
Proliferative response (Mus musculus [4]): 297.7
Proliferative response (Mus musculus [5]): 79
Proliferative response (Mus musculus [6]): 79.9

CNc1ccc(N2CCC(C)CC2)c(C(=O)c2ccc(Cl)cc2)c1
Proliferative response (Mus musculus [3]): 18.2
Proliferative response (Mus musculus [4]): 21.3
Proliferative response (Mus musculus [5]): 20.3
Proliferative response (Mus musculus [6]): 19.5

Nc1ccc(N2CCC(O)CC2)c(C(=O)c2ccc(Cl)cc2)c1
Proliferative response (Mus musculus [1]): 52.6
Proliferative response (Mus musculus [2]): 45
Proliferative response (Mus musculus [3]): 374.8
Proliferative response (Mus musculus [4]): 281.1
Proliferative response (Mus musculus [5]): 107.9
Proliferative response (Mus musculus [6]): 88.7

COc1ccc(C(=O)c2ccccc2N2CCC(C)CC2)cc1
Proliferative response (Mus musculus [3]): 127.5
Proliferative response (Mus musculus [4]): 165
Proliferative response (Mus musculus [5]): 20.8
Proliferative response (Mus musculus [6]): 15.5

CC1CCN(c2ccc(N)cc2C(=O)c2cccc(Cl)c2)CC1
Proliferative response (Mus musculus [1]): 40.9
Proliferative response (Mus musculus [2]): 40.2
Proliferative response (Mus musculus [3]): 316
Proliferative response (Mus musculus [4]): 343.8
Proliferative response (Mus musculus [5]): 102.8
Proliferative response (Mus musculus [6]): 105

Cc1ccc(C(=O)c2cc(N)ccc2N2CCC(C)CC2)cc1
Proliferative response (Mus musculus [7]): 53.8
Proliferative response (Mus musculus [3]): 179.7
Proliferative response (Mus musculus [4]): 283.2
Proliferative response (Mus musculus [8]): 48.9

CCC1CCN(c2ccc(N)cc2C(=O)c2ccc(Cl)cc2)CC1
Proliferative response (Mus musculus [1]): 37.4
Proliferative response (Mus musculus [2]): 30.4
Proliferative response (Mus musculus [3]): 319.5
Proliferative response (Mus musculus [4]): 348
Proliferative response (Mus musculus [5]): 88.7
Proliferative response (Mus musculus [6]): 114.6

CC1CCN(c2ccc(N)cc2C(=O)c2ccccc2)CC1
Proliferative response (Mus musculus [7]): 48.9
Proliferative response (Mus musculus [3]): 188.1
Proliferative response (Mus musculus [4]): 167
Proliferative response (Mus musculus [8]): 55.7

CC1CCN(c2ccccc2C(=O)c2ccccc2)CC1
Proliferative response (Mus musculus [3]): 13.6
Proliferative response (Mus musculus [4]): 9
Proliferative response (Mus musculus [5]): 15.1
Proliferative response (Mus musculus [6]): 24.7

CC1CCCN(c2ccc(N(C)C)cc2C(=O)c2ccc(Cl)cc2)C1 (stereo unspecified)
Proliferative response (Mus musculus [3]): 17.6
Proliferative response (Mus musculus [4]): 14.9
Proliferative response (Mus musculus [5]): 21.4
Proliferative response (Mus musculus [6]): 18.6

Nc1ccc(N2CCCCC2)c(C(=O)c2ccc(Cl)cc2)c1
Proliferative response (Mus musculus [3]): 24.6
Proliferative response (Mus musculus [4]): 21.3
Proliferative response (Mus musculus [5]): 47.7
Proliferative response (Mus musculus [6]): 44.8

CC1CCN(c2ccc([N+](=O)[O-])cc2C(=O)c2ccc(Cl)cc2)CC1
Proliferative response (Mus musculus [7]): 59.9
Proliferative response (Mus musculus [3]): 160.9
Proliferative response (Mus musculus [4]): 93.7
Proliferative response (Mus musculus [8]): 42.7

CC1CCN(c2ccc(N)cc2C(=O)c2ccc(Cl)cc2Cl)CC1
Proliferative response (Mus musculus [1]): 46.4
Proliferative response (Mus musculus [2]): 46.7
Proliferative response (Mus musculus [3]): 280
Proliferative response (Mus musculus [4]): 246.2
Proliferative response (Mus musculus [5]): 105.5
Proliferative response (Mus musculus [6]): 115.9

CC(C)(C)C1CCN(c2ccc(N)cc2C(=O)c2ccc(Cl)cc2)CC1
Proliferative response (Mus musculus [1]): 55
Proliferative response (Mus musculus [2]): 59.1
Proliferative response (Mus musculus [3]): 30.5
Proliferative response (Mus musculus [4]): 31.9
Proliferative response (Mus musculus [5]): 114.8
Proliferative response (Mus musculus [6]): 137.5

Cc1cccc(C(=O)c2cc(N)ccc2N2CCC(C)CC2)c1
Proliferative response (Mus musculus [1]): 62.4
Proliferative response (Mus musculus [2]): 47.9
Proliferative response (Mus musculus [3]): 389.9
Proliferative response (Mus musculus [4]): 414.1
Proliferative response (Mus musculus [5]): 98.8
Proliferative response (Mus musculus [6]): 135.9
